Experiments:
RAW [1] = test: Inhibition of 1ug/ml LPS-stimulated nitirc oxide accumulation in RAW 264 cells after 24 hrs; assay type: functional, cell-based, Mus musculus; conditions: for IC50: Mus musculus, RAW, 24 h
Summary of the method: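 RAW 264.7 cells were activated with LPS for 24 h. NO was measured as nitrite accumulated in the medium, by Griess reaction. 1400W was the positive control. Results are mean ± SD, n = 3.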

MCF7 [2] = test: Cytotoxicity against human MCF7 cells by MTT microassay; assay type: functional, cell-based
Summary of the method: (§1)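 MTT microassay in cultured human tumour cells from ATCC. Compounds were dissolved in DMSO and diluted in culture medium to 0.1% DMSO. Controls received medium with 0.1% DMSO, and 5-fluorouracil was the positive control. IC50 is given as mean ± SD, n = 3.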

Neutrophil [3] = test: Inhibition of 5 ug/ml CB-stimulated Lysozyme release from rat neutrophils; assay type: functional, cell-based; conditions: for IC50: Rattus norvegicus, Neutrophil
Summary of the method: (§2)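 Rat neutrophils were stimulated with fMLP plus cytochalasin B, and β-glucuronidase and lysozyme release were measured. Trifluoperazine was the positive control. IC50 is mean ± SD, n = 3; where IC50 exceeds 30, % inhibition at 30 is shown.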

[4] = Cytotoxicity against human Hep 3B cells by MTT microassay; assay type: functional, cell-based, Hep 3B2; conditions: Hep3B; summary of the method: as §1
Neutrophil [5] = test: Inhibition of 0.3 uM fMLP-stimulated superoxide anion generation in rat neutrophils; assay type: functional, cell-based; conditions: for IC50: Rattus norvegicus, Neutrophil
Summary of the method: (§3)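 Rat neutrophils, with superoxide anion generation triggered by either fMLP combined with cytochalasin B or by PMA (3 nM).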

HT-29 = test: Cytotoxicity against human HT29 cells by MTT microassay; assay type: functional, cell-based; summary of the method: as §1
[6] = Inhibition of beta-glucuronidase release from rat mast cells; assay type: functional; set-up: Inhibition: concentration or dose not given beside the values; conditions: for IC50: Rattus norvegicus
Neutrophil [7] = test: Inhibition of 3 nM PMA-stimulated superoxide anion generation in rat neutrophils; assay type: functional, cell-based; conditions: for IC50: Rattus norvegicus, Neutrophil; summary of the method: as §3
[8] = Inhibition of histamine release from rat mast cells; assay type: functional; set-up: Inhibition: concentration or dose not given beside the values; conditions: for IC50: Rattus norvegicus
Neutrophil [9] = test: Inhibition of 1 uM fMLP-stimulated beta-Glucuronidase release from rat neutrophils; assay type: functional, cell-based; conditions: for IC50: Rattus norvegicus, Neutrophil; summary of the method: as §2
A549 = test: Cytotoxicity against human A549 cells by MTT microassay; assay type: functional, cell-based; summary of the method: as §1
RAW [10] = test: Inhibition of 1 ug/ml LPS-stimulated TNFalpha accumulation in RAW 264 cells after 24 hrs; assay type: functional, cell-based, Mus musculus; conditions: for IC50: Mus musculus, RAW, 24 h
Summary of the method: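 RAW 264.7 cells were activated with LPS, and TNF-α formation in the culture medium was measured. Genistein was the positive control. Results are mean ± SD, n = 3.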

MCF7 [11] = test: Induction of apoptosis in MCF7 cells assessed as subG1-phase accumulation at 8.7 uM after 72 hrs; assay type: functional, Homo sapiens
Summary of the method: (§4)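 MCF-7 cells were exposed to compound and washed with PBS at each time point. They were fixed in 4% paraformaldehyde/PBS (pH 7.4) for 30 min at room temperature, then permeabilized in 0.1% Triton X-100/0.1% sodium citrate for 2 min at 4 °C. PI staining followed for 30 min at 37 °C. FACScan flow cytometry counted ≥5000 cells. Apoptosis is the sub-G1 DNA fraction; controls received medium; three independent experiments.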

MCF7 [12] = test: Induction of apoptosis in MCF7 cells assessed as subG1-phase accumulation at 8.7 uM after 48 hrs; assay type: functional, Homo sapiens; summary of the method: as §4
MCF7 [13] = test: Induction of apoptosis in MCF7 cells assessed as subG1-phase accumulation at 34.7 uM after 24 hrs; assay type: functional, Homo sapiens; summary of the method: as §4
MCF7 [14] = test: Induction of apoptosis in MCF7 cells assessed as subG1-phase accumulation at 34.7 uM after 48 hrs; assay type: functional, Homo sapiens; summary of the method: as §4
MCF7 [15] = test: Induction of apoptosis in MCF7 cells assessed as subG1-phase accumulation at 52 uM after 24 hrs; assay type: functional, Homo sapiens; summary of the method: as §4
MCF7 [16] = test: Induction of apoptosis in MCF7 cells assessed as subG1-phase accumulation at 8.7 uM after 24 hrs; assay type: functional, Homo sapiens; summary of the method: as §4
MCF7 [17] = test: Induction of apoptosis in MCF7 cells assessed as subG1-phase accumulation at 34.7 uM after 72 hrs; assay type: functional, Homo sapiens; summary of the method: as §4
MCF7 [18] = test: Induction of apoptosis in MCF7 cells assessed as subG1-phase accumulation at 52 uM after 48 hrs; assay type: functional, Homo sapiens; summary of the method: as §4
MCF7 [19] = test: Induction of apoptosis in MCF7 cells assessed as subG1-phase accumulation at 52 uM after 72 hrs; assay type: functional, Homo sapiens; summary of the method: as §4

Row | SMILES | IC50 (RAW [1]) | IC50 (MCF7 [2]) | IC50 (Neutrophil [3]) | IC50 [4] | IC50 (Neutrophil [5]) | IC50 (HT-29) | IC50 [6] | Inhibition (Neutrophil [7]) | IC50 (Neutrophil [7]) | IC50 ([8]; read-out: IC50) | IC50 (Neutrophil [9]) | IC50 (A549) | IC50 (RAW [10]) | further results
1 | COc1ccc(OC)c(C(=O)/C=C/c2cccs2)c1 | > 10 µM | 3.8 µM | 14.6 µM | 8.4 µM | > 30 µM | 13.3 µM | > 30 µM | 7.9% | > 30 µM | > 30 µM | > 30 µM | 11 µM | > 30 µM | Inhibition (RAW [1]): 49.8%; Inhibition (Neutrophil [5]): 47.2%; Inhibition [6]: -4.6%; Inhibition [8]: 0.8%; Inhibition (Neutrophil [9]): 38.5%; Inhibition (RAW [10]): 5.9%
2 | COc1ccc(OC)c(C(=O)/C=C/c2ccsc2)c1 | – | 3.7 µM | – | 5.7 µM | – | 5.3 µM | – | – | – | – | – | 3.8 µM | – | –
3 | COc1ccc(OC)c(C(=O)/C=C/c2ccco2)c1 | 5.7 µM | 10.5 µM | 8.3 µM | 19 µM | 3 µM | 24.8 µM | 18.4 µM | 49.1% | > 30 µM | > 30 µM | 6.2 µM | 27.9 µM | 4.6 µM | –
4 | COc1ccc(OC)c(C(=O)/C=C/c2ccoc2)c1 | – | 18.2 µM | – | 12 µM | – | 21.3 µM | – | – | – | – | – | 22.1 µM | – | –
5 | COc1ccc(OC)c(C(=O)/C=C/c2ccc(C)o2)c1 | > 10 µM | 10.3 µM | 17.8 µM | 26.5 µM | > 30 µM | 43 µM | > 30 µM | 39% | > 30 µM | – | 22.2 µM | 51.5 µM | > 10 µM | Inhibition (RAW [1]): 29.5%; Inhibition (Neutrophil [5]): 48.1%; Inhibition [6]: 12.7%; Inhibition [8]: 17.5%; IC50 [8]: > 30 µM; Inhibition (RAW [10]): -10.5%
6 | COc1ccc(OC)c(C(=O)/C=C/c2ccc(C)s2)c1 | 6.7 µM | 2.6 µM | > 30 µM | 3.4 µM | > 30 µM | 1.8 µM | > 30 µM | -11.9% | > 30 µM | > 30 µM | > 30 µM | 4.5 µM | > 30 µM | Activity (MCF7 [11]): 41.61%; Activity (MCF7 [12]): 16.39%; Activity (MCF7 [13]): 4.05%; Inhibition (Neutrophil [3]): 37.4%; Activity (MCF7 [14]): 18.68%; Inhibition (Neutrophil [5]): 49.1%; Inhibition [6]: -2.7%; Activity (MCF7 [15]): 5.09%; Activity (MCF7 [16]): 7.52%; Activity (MCF7 [17]): 62.4%; Activity (MCF7 [18]): 21.23%; Inhibition [8]: 43.5%; Inhibition (Neutrophil [9]): 45.6%; Inhibition (RAW [10]): 46%; Activity (MCF7 [19]): 63.79%
7 | COc1ccc(OC)c(C(=O)/C=C/c2sccc2C)c1 | – | 7.6 µM | – | 16.7 µM | – | 19.4 µM | – | – | – | – | – | 22.2 µM | – | –
8 | COc1ccc(OC)c(C(=O)/C=C/c2ccc(OC/C=C/c3ccccc3)cc2)c1 | > 30 µM | 19 µM | > 30 µM | 17.3 µM | > 10 µM | 26.3 µM | > 30 µM | 4.1% | > 10 µM | > 30 µM | > 30 µM | 39.8 µM | > 30 µM | Inhibition (RAW [1]): 27.9%; Inhibition (Neutrophil [3]): 33.1%; Inhibition (Neutrophil [5]): -71.9%; Inhibition [6]: -11.2%; Inhibition [8]: 0.3%; Inhibition (Neutrophil [9]): 18.8%; Inhibition (RAW [10]): 15%
9 | COc1ccc(OC)c(C(=O)/C=C/c2ccc(OC(=O)/C=C/c3ccc(C)cc3)cc2)c1 | – | 12.6 µM | – | 29 µM | – | 16.4 µM | – | – | – | – | – | 29.7 µM | – | –
10 | COc1ccc(/C=C/C(=O)Oc2ccc(/C=C/C(=O)c3cc(OC)ccc3OC)cc2)cc1 | – | 4.1 µM | – | 42.6 µM | – | 23 µM | – | – | – | – | – | 60.4 µM | – | –
11 | COc1ccc(OC)c(C(=O)/C=C/c2ccc(Br)o2)c1 | 12.8 µM | 11 µM | > 30 µM | 11 µM | 19.7 µM | 15.2 µM | > 30 µM | -2.2% | > 30 µM | > 30 µM | > 30 µM | 14.9 µM | > 30 µM | Inhibition (Neutrophil [3]): 33.4%; Inhibition [6]: -13.3%; Inhibition [8]: 6.3%; Inhibition (Neutrophil [9]): 36.9%; Inhibition (RAW [10]): 35.6%
12 | COc1ccc(OC)c(C(=O)/C=C/c2ccc(OC(=O)/C=C/c3cc(OC)c(OC)c(OC)c3)cc2)c1 | – | 6.4 µM | – | 23.2 µM | – | 23.8 µM | – | – | – | – | – | 36.7 µM | – | –
13 | CC(=N)NCc1cccc(CN)c1 [1400W] | 5.2 µM | – | – | – | – | – | – | – | – | – | – | – | – | –
14 | CC(=O)O[C@H](CC=C(C)C)C1=CC(=O)c2c(O)ccc(O)c2C1=O [ACETYLSHIKONIN] | – | – | – | – | – | – | 2.2 µM | – | – | 2 µM | – | – | – | –
15 | c1ccc2c(c1)[I+]c1ccccc1-2 [DIPHENYLENEIODONIUM CHLORIDE] | – | – | – | – | 5.8 µM | – | – | – | 3.3 µM | – | – | – | – | –
16 | O=c1[nH]cc(F)c(=O)[nH]1 [FLUOROURACIL] | – | 1.5 µM | – | 0.6 µM | – | 0.6 µM | – | – | – | – | – | 3.1 µM | – | –
17 | O=c1c(-c2ccc(O)cc2)coc2cc(O)cc(O)c12 [GENISTEIN] | – | – | – | – | – | – | – | – | – | – | – | – | 18.1 µM | –
18 | CN1CCN(CCCN2c3ccccc3Sc3ccc(C(F)(F)F)cc32)CC1 [TRIFLUOPERAZINE] | – | – | 12.7 µM | – | – | – | – | – | – | – | 13.2 µM | – | – | –

Source: ChEMBL document CHEMBL1147846, “Synthetic 2',5'-dimethoxychalcones as G(2)/M arrest-mediated apoptosis-inducing agents and inhibitors of nitric oxide production in rat macrophages” (Eur J Med Chem, 2007)
